KCNK3 block: human KCNK3 channel inhibition, primary screen. B-score at 10 µM. hit rate 0.84% among 340,000. O14649. AID 602410. CHO-KCNK3 thallium flux, FluxOR fluorescence; stronger effect = lower value;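 active = B-score under library mean minus 4 SD, starting fluorescence ratio at most library mean plus 5 SD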;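 also: more negative B-score means stronger inhibition of thallium flux through KCNK3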
KCNK9 inh: human KCNK9 channel inhibition | HEK293 KCNK9, FluxOR thallium flux fluorescence; stronger effect = lower value | Q9NPC2 | B-score at 10 µM | hit rate 1.2% among 310,000 | AID 488922;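 active = ratio B-score over 3 SD below the library mean, with starting fluorescence within 5 SD of its mean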;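 also: negative B-score means less thallium flux so channel inhibition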
Kir21 inh: blocks the mouse Kir2.1 inward-rectifier potassium channel. P35561. HEK293-Kir2.1, FluxOR thallium flux fluorescence; stronger effect = lower value. hit rate 0.85% among 310,000. B-score at 10 µM. AID 1672;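 active = fluorescence ratio B-score at or below minus 3 SD of library scores, with starting-brightness B-score within 2 SD, cut at about -4.2 in these data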;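 also: channel flux triggered by added potassium and thallium sulfate stimulus; B-score of peak minus minimum fluorescence over baseline after thallium stimulus; more negative B-score means stronger Kir2.1 block with less thallium influx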
KCNQ1 pot: human KCNQ1 channel potentiation or activation | B-score at 10 µM | hit rate 0.35% among 310,000 | P51787 | CHO-K1 KCNQ1, thallium flux FluxOR fluorescence; stronger effect = higher value;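 active = fluorescence ratio B-score, a plate-corrected score, at least three library SD, with initial intensity B-score within 5 SD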
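Material: CHO-K1 cells stably expressing KCNQ1. Medium: assay buffer for compound exposure, DMSO matched across wells. Reagent: K+/Tl+ depolarizing stimulus. Compound dosing: single-concentration screen. Times: 37 °C overnight plating, 90-min dark dye load, 20-min compound pretreatment. Technique: FluxOR Tl+ flux fluorescence.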
hERG rescue: hERG (human) protection from proarrhythmic block; hit rate 0.51% among 310,000; AID 1511; activation (rescue from dofetilide block), less the hit threshold, % at 10 µM; CHO-hERG, FluxOR thallium flux, dofetilide IC70 present; Q12809;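 active = activation above the mean of controls blocked by dofetilide plus 5 SD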;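 also: thallium influx through hERG after potassium depolarization seen as dye fluorescence rise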
Target sequence (Q12809 whole entry, looked up): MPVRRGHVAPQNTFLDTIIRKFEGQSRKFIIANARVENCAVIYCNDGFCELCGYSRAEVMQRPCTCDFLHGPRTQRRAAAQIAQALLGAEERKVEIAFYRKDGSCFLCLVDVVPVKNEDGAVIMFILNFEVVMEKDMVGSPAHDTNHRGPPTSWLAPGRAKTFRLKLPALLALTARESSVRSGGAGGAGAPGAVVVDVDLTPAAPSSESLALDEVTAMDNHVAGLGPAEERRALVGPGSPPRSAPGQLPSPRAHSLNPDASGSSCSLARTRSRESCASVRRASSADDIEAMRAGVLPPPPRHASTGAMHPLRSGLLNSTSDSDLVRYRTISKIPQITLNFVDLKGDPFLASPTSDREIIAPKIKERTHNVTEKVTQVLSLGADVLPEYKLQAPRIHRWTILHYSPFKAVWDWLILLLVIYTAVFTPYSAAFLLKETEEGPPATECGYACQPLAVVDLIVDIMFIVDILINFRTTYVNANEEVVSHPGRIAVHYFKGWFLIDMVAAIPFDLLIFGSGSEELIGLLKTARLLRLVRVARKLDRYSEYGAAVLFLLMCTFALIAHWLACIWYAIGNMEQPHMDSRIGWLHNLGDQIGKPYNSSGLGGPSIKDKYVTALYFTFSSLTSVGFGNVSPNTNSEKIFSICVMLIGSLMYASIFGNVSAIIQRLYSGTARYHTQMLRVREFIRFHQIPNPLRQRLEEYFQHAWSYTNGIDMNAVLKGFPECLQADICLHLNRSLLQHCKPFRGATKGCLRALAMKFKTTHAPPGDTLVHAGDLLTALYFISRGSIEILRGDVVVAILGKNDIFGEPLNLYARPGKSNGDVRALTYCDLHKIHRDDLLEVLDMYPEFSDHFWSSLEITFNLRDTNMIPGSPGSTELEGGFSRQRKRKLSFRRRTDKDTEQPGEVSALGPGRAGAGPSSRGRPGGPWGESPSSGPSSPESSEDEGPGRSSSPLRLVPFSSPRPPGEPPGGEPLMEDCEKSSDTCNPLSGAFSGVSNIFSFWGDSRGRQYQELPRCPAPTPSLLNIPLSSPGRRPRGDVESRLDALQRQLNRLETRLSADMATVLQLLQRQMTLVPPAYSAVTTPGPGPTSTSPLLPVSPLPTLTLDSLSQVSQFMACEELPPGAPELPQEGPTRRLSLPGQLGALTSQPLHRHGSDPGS
KCNQ1 inh: blocks the human KCNQ1 potassium channel | P51787 | CHO-K1 KCNQ1, FluxOR thallium flux fluorescence; stronger effect = higher value | B-score at 10 µM | hit rate 1.3% among 310,000 | AID 2642;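 active = compounds whose thallium flux B-score, printed positive for inhibition, exceeds three library SD while starting fluorescence stays within three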;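 also: channel opened by potassium depolarization with thallium stimulus after 20 min compound exposure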
KCNK9 inh conf: human KCNK9 inhibitor confirmation. shares compounds with KCNK9 inh. HEK293 KCNK9 cells, FluxOR thallium flux fluorescence. inhibition, % at 10 µM. hit rate 43% among 4,900. AID 492992;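 active = thallium signal inhibited by more than 5 SD of the compound-free buffer control wells, on both duplicate plates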;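 also: 0% = assay buffer control wells without compound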
Kir2-1 spec: selectivity of KCNK9 modulators against mouse Kir2.1; shares compounds with KCNK9 inh; Kir2.1 cells, FluxOR thallium flux fluorescence; inhibition, % at 10 µM; hit rate 4% among 4,900;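 active = thallium signal drop more than 5 SD beyond the mean of the no-compound control wells, seen in both duplicate plates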;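 also: signal is fluorescence rise after thallium addition divided by baseline fluorescence; plate controls were assay buffer only for no effect and full block by chlorpromazine control for full effect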
KCNK9 uninduced: non-induced cell nonspecific activity of KCNK9 modulators; shares compounds with KCNK9 inh; non-induced KCNK9-HEK293, FluxOR thallium flux; inhibition, % at 10 µM; hit rate 40% among 4,900;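 active = thallium signal drop beyond 5 SD of the untreated control mean, on both duplicate plates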;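 also: plate controls were buffer only IC0 wells for no effect and SID17386958 at its maximal inhibitory level for full effect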
* = called active by the depositor; i = inactive; . = no result shown. The list is not random: actives were taken first. Their share in the collection is about 3.8%.

SMILES	KCNK3 block	KCNK9 inh	Kir21 inh	KCNQ1 pot	hERG rescue	KCNQ1 inh	KCNK9 inh conf	Kir2-1 spec	KCNK9 uninduced
Cc1ccc(S(=O)(=O)N2CCN(C3CC(=O)N(CCc4ccccc4)C3=O)CC2)cc1C (centres undefined)	i	i	-1	i	-10	i	i	i	i
Cc1c(C(C)(C)C)s/c(=N/S(=O)(=O)c2ccccc2)n1C	i	i	-1.1	i	-3	i	.	.	.
Cc1ccc(S(=O)(=O)NC(CC(=O)O)c2cccs2)cc1 (centres undefined)	i	i	0.41	i	-5	i	.	.	.
CCc1ccc(-c2cc(C(=O)O)c3ccccc3n2)s1	i	i	-2.1	i	-3	i	.	.	.
CC(C)C[C@@]12C(=O)N(c3cccc(F)c3)C(=O)N1[C@H](c1ccc(F)cc1)[C@@H]1C(=O)N(C3CCCCC3)C(=O)[C@@H]12	i	i	0.95	i	-5	i	.	.	.
N#CC1=C(S)N(c2ccccc2)C(c2ccc(-c3ccc(Cl)c(Cl)c3)o2)NC1=O (centres undefined)	i	i	-6.2*	i	-16	i	i	i	i
CC1CCC(NC(=O)C2CC(=O)N(c3ccc4c(c3)OCCO4)C2)CC1 (centres undefined)	i	i	0.06	i	-7	i	.	.	.
Cc1ccc(N(Cc2cc(=O)[nH]c3ccccc23)C(=O)CCl)c(C)c1	i	i	-0.82	i	-9	i	.	.	.
N#Cc1cc2c(nc1SCc1ccccc1)CCCCC2	i	i	0.95	i	-8	i	.	.	.
COC(=O)N/N=C/c1c(C)nn(-c2cccc(Cl)c2)c1Cl	i	-8.3*	-0.49	i	-6	i	42%*	i	28%*
O=C(CCl)N(c1ccc(Cl)cc1)c1c[nH]c2ccccc12	i	i	-4	i	-17	i	i	i	i
Cc1ccccc1-c1ocnc1C(=O)Nc1ccccc1NC(=O)c1ccccn1	i	-8.7*	-1.4	i	-13	i	38%*	i	i
COc1ccc(CCCc2nnc(SCC(=O)N/N=C\c3ccc(O)c(OC)c3)o2)cc1C	i	i	-0.98	i	-8	i	.	.	.
CC(C)c1ccc(S(=O)(=O)/N=C2\C=C(NS(=O)(=O)c3ccccc3)C(=O)c3ccccc32)cc1	i	-9.4*	-3	i	-27	18*	32%*	i	32%*
Cc1cc(NC(=O)CSc2nc(CCC3CCCC3)nc3ccccc23)no1	i	i	-0.03	i	-17	i	.	.	.
Cc1cc(C(=O)COC(=O)CCC(=O)c2ccc3c(c2)OCCO3)c(C)n1Cc1ccco1	i	i	-0.29	i	-7	i	i	i	i
CC(=O)NC(CC(=O)N1CCN(C(C)=O)CC1)c1ccccc1 (centres undefined)	i	i	-0.53	i	-6	i	.	.	.
O=C(Nc1nc(-c2cc3ccccc3oc2=O)cs1)c1ccc(Br)o1	i	-9.9*	0.44	i	-3	i	26%*	i	i
O=C(Nc1ccc(Cl)cc1)C1C2C=CC3(O2)C1C(=O)N(CCN1CCCCC1)C3C(=O)NC1CCCCC1 (centres undefined)	i	i	-1.5	i	-9	i	.	.	.
O=c1cc(N2CCCCC2)c(-c2ccccc2)nn1Cc1ccc(F)cc1	i	-12*	-0.23	i	-31	i	60%*	i	36%*
COc1ccccc1N(CC(=O)Nc1cc(S(=O)(=O)N(C)C)ccc1C)S(=O)(=O)c1cccs1	i	.	.	.	.	.	.	.	.
Cc1ccc(S(=O)(=O)NCCc2ccccc2)cc1	i	i	-1.4	i	-8	i	.	.	.
COCc1cc(N2CCOCC2)nc(SCc2ccc(Cl)cc2)n1	i	i	0.23	i	-4	i	.	.	.
CC1Nc2ncnc(N3CCc4ccccc4C3)c2N(Cc2ccc(Br)cc2)C1=O (centres undefined)	i	-11*	0.48	i	-16	i	31%*	i	30%*
Cc1cc(O)c(NC(=O)c2cc([N+](=O)[O-])ccc2Cl)cc1C	i	-14*	-0.73	i	-17	i	62%*	i	i
SMILES	KCNK3 block	KCNK9 inh	Kir21 inh	KCNQ1 pot	hERG rescue	KCNQ1 inh	KCNK9 inh conf	Kir2-1 spec	KCNK9 uninduced
COc1cccc(OC)c1C(=O)Nc1cccc(NC(=O)c2cccs2)c1	i	-11*	0.04	i	-10	i	50%*	i	28%*
COc1cccc(CNc2ccc3[nH]c(=O)[nH]c3c2)c1OCc1ccc(F)cc1	i	i	-4.2	i	-16	i	.	.	.
CC(CN(C)Cc1ccccc1)OC(=O)c1ccccc1F (centres undefined)	i	i	0.2	i	-12	i	.	.	.
Cc1cccc(C(=O)Oc2cccc3c(O)cccc23)c1	i	i	-0.14	i	-4	i	.	.	.
CCCCC(=NCCc1c(C)[nH]c2ccc(OC)cc12)C1=C(O)CC(c2ccccc2)CC1=O (centres undefined)	i	i	1.3	i	-14	i	i	i	i
O=C(CN1C(=O)C2CC=CCC2C1=O)Nc1ccc(F)cc1F (centres undefined)	i	.	.	.	.	.	.	.	.
Cc1cccc(CN2CCN(C(=O)c3cccc4ccccc34)CC2)c1	i	i	-0.7	i	-9	i	i	i	i
O=C(CCl)N(c1ccccc1)c1c[nH]c2ccccc12	i	i	-0.22	i	-3	i	.	.	.
Cc1ccc(S(=O)(=O)c2ccc(C)cc2)cc1	i	i	1.4	i	-3	i	.	.	.
COc1cc(OC)cc(-c2c(-c3ccc(C(C)=O)cc3)c3cc(-c4cccc5[nH]ccc45)ccc3n2C)c1	i	.	.	.	.	.	.	.	.
Cc1cccc(C)c1OCC(O)CN1CCc2ccccc2C1 (centres undefined)	i	i	0.46	i	-11	i	.	.	.
CCn1cc(/C=N/N=C2\CCC3C4CCc5cc(O)ccc5C4CC[C@]23C)c(C)n1 (some centres undefined)	i	i	0.49	i	-8	i	i	i	i
COc1ccc(NC(=O)c2sccc2OS(=O)(=O)N(C)C)cc1	i	i	0.4	i	-2	i	.	.	.
COc1ccc(Cc2nc(C)cc(Cl)n2)cc1[N+](=O)[O-]	i	i	0.28	i	-8	i	.	.	.
Cc1ccnc(NC(=S)NC(=O)/C=C/c2ccc(Cl)cc2)c1	i	i	0	i	-9	i	.	.	.

Screening data: PubChem BioAssay, Johns Hopkins Ion Channel Center
